The results in this text go back to ChEMBL document CHEMBL1158834, “Cytotoxic clerodane diterpenoids from Casearia membranacea” (2005).

Values after ≈ are worked out from the molar mass of the structure shown.

What all share (assay type): functional
A short description of assay [1]: Cytotoxicity against human medulloblastoma cells after 3 days by methylene blue staining. The note with it: Medulloblastoma cell, 72 h, read-out: ED50 (the source's name). The procedure, abridged: (§1)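 Cells grown in RPMI-1640 at 37 °C, 5% CO2, seeded at 2880 cells/well for 3 h, then given sample (prepared at 1, 10, 40 and 100 µg/mL) for 3 days at 37 °C. Fixed in 10% formaldehyde/0.9% saline, stained with 1% methylene blue in 0.01 M borate, eluted with EtOH/0.1 M HCl, A650 read. ED50 is the concentration halving absorbance versus untreated cells.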

The next assay concerns DLD-1. As to the kind of experiment: Cytotoxicity against human DLD1 cells after 3 days by methylene blue staining. The note with it: DLD-1, 72 h, read-out: ED50 (the source's name). The procedure, abridged: as §1
In the next assay the test system is KB. As to the kind of experiment: Cytotoxicity against human KB cells after 3 days by methylene blue staining. The note with it: 72 h, read-out: ED50 (the source's name). A digest of the protocol:
as §1

Turning to `C=CC(=C)CC[C@]1(C)[C@H]2C[C@H](OC(=O)CCC)C=C3[C@H](OC(C)=O)O[C@H](OC(C)=O)[C@@]32[C@H](O)[C@H](OC(C)=O)[C@@H]1C` [CASEAMEMBRIN N], the EC50 is 3.27 µg/mL (≈ 5.81 µM) in assay [1], 4.37 µg/mL (≈ 7.77 µM) with DLD-1 and 8.94 µg/mL (≈ 15.9 µM) in the assay on KB.

As for `C=CC(=C)CC[C@]1(C)[C@H]2C[C@H](OC(=O)C(C)CC)C=C3[C@H](OC(=O)CCC)O[C@H](OC(C)=O)[C@@]32[C@H](O)[C@H](OC(C)=O)[C@@H]1C` (stereo partly drawn) [CASEAMEMBRIN D], the EC50 in assay [1] came out at 2.42 µg/mL (≈ 4 µM); in the assay with DLD-1, 1.81 µg/mL (≈ 2.99 µM); with KB it was 5.57 µg/mL (≈ 9.21 µM).

Consider `C=CC(=C)CC[C@]1(C)[C@H]2C[C@H](OC(=O)C(C)CC)C=C3[C@H](OC(C)=O)O[C@H](OC(C)=O)[C@@]32[C@H](OC(=O)CCC)C[C@@H]1C` (stereo partly drawn) [CASEAMEMBRIN M], for which the EC50 came to 14.4 µg/mL (≈ 24.5 µM) in assay [1], 14.2 µg/mL (≈ 24.1 µM) with DLD-1 and 18.4 µg/mL (≈ 31.3 µM) with KB.

Take `C=CC(=C)CC[C@]1(C)[C@H]2C[C@H](OC(=O)C(C)CC)C=C3[C@H](OC(C)=O)O[C@H](OC(C)=O)[C@@]32[C@H](O)C[C@@H]1C` (relative stereo): the EC50 was 1.93 µg/mL (≈ 3.72 µM) in assay [1], 1.18 µg/mL (≈ 2.28 µM) with DLD-1 and 3.6 µg/mL (≈ 6.94 µM) with KB.

Consider `C=CC(=C)CC[C@]1(C)[C@H]2C[C@H](OC(=O)CC(C)C)C=C3[C@H](OC(C)=O)O[C@H](OC(C)=O)[C@@]32[C@H](O)[C@H](OC(C)=O)[C@@H]1C` [CASEAMEMBRIN O], for which the EC50 is 1.94 µg/mL (≈ 3.36 µM) in assay [1], 2.54 µg/mL (≈ 4.4 µM) in the assay on DLD-1 and 6.94 µg/mL (≈ 12 µM) in the assay on KB.

In the case of `CO[C@@]12[C@H](COC(N)=O)C3=C(C(=O)C(C)=C(N)C3=O)N1C[C@@H]1N[C@@H]12` [MITOMYCIN], the values for the EC50 (in assay [1]; with DLD-1; with KB) were 0.1 µg/mL (≈ 0.299 µM), 0.1 µg/mL (≈ 0.299 µM) and 0.13 µg/mL (≈ 0.389 µM), respectively.
